First the molecules themselves.
B1: NELF-E aptamer (parent)
chain: CCCAACGACUGCCGAGCGAGAUUACGCUUGAGCGCCCCACUGAGGAUGCCCACGGGCGAUUGGGGCACGG

In the data set the parent is B1. Briefly: HiTS-RAP. Particulars: with NELF-E (Drosophila). The procedure, abridged:
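Aptamer DNA templates bearing a T7 promoter and a ter site were sequenced on an Illumina GAIIx flowcell. T7 RNA polymerase then transcribed them in situ, and GST-Tus halted transcription over 30 minutes at 37°C. After a 30-minute room-temperature equilibration with NELF-E-mOrange at 0.064 to 1000 nM in HEPES binding buffer, clusters were imaged, using only the first binding curve. Intensities normalised to sequencing intensity were averaged per sequence and fitted with weighted Hill fits to give Kd, retaining only fits whose variance stayed under 1,000,000.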
As usually defined, the Kd is the equilibrium constant for the complex coming apart. As for CCCAACGAGUGCCGAGCGAGAUUACGCUUGAGCGCCCCACUGAGGAUGCCCACGGUCGAUUGGGGCACGG [C9G G56U], the Kd was determined as 6.71 nM.
CCCAACGAGUGCCGAGCGAGAUUAUGCUUGAGCGCCCCACUGAGGAUGCCCACGGGCGAUUGGGGCACGG [C9G C25U]: the dissociation constant (Kd) was 7.05 nM.
To CCCAACGAGUGCCGAGCGAGAUUAGGCUUGAGCGCCCCACUGAGGAUGCCCACGGGCGAUUGGGGCACGG [C9G C25G] belongs 6.33 nM; to CCCAACGAGUGCCGAGCAAGAUUACGCUUGAGCGCCCCACUGAGGAUGCCCACGGGCGAUUGGGGCACGG [C9G G18A], 6.15 nM; to CCCAACGAGUGCCGAGCUAGAUUACGCUUGAGCGCCCCACUGAGGAUGCCCACGGGCGAUUGGGGCACGG [C9G G18U], 6.65 nM.
On to CCCAACGAGUGCCGAGCGAGAUUACGCUUGAGCGCCCCACUGAGGAUGCCCACGGGCGAUUGAGGCACGG [C9G G63A], for which the dissociation constant Kd came to 15.9 nM.
Take CCCAACGAGUGCCGAGCGAGAUUACGCUUGAGCGCCCCACUGAGGAUGCCCACGGGCGAUUGUGGCACGG [C9G G63U]: the dissociation constant (Kd) is 10.3 nM.
To CCCAACGAGUGCCGAGGGAGAUUACGCUUGAGCGCCCCACUGAGGAUGCCCACGGGCGAUUGGGGCACGG [C9G C17G] belongs 5.43 nM; to CCCAACGAGUGCCGAGUGAGAUUACGCUUGAGCGCCCCACUGAGGAUGCCCACGGGCGAUUGGGGCACGG [C9G C17U], 4.67 nM.
As for CCCAACGAGUGCCGAGCGAGAUUACGCUUGAGCGCCCCACUGAGGAUGCCCCCGGGCGAUUGGGGCACGG [C9G A52C], the equilibrium dissociation constant (Kd) was determined as 7.38 nM.
Then CCCAACGAGUGCCGAGCGAGAUUACGCUUGAGCGCCCCACUGAGGAUGCCCGCGGGCGAUUGGGGCACGG [C9G A52G], with 4.79 nM.
Then CCCAACGAGUGCCGAGCGAGAUUACGCUUGAGCGCCCCACUGAGGAUGCCCUCGGGCGAUUGGGGCACGG [C9G A52U], with 14.9 nM; and CCCAACGAGUGCCGAGCGAGAUUACGCUUGAGCGCCCUACUGAGGAUGCCCACGGGCGAUUGGGGCACGG [C9G C38U], with 8.24 nM; and CCCAACGAGUGACGAGCGAGAUUACGCUUGAGCGCCCCACUGAGGAUGCCCACGGGCGAUUGGGGCACGG [C9G C12A], with 4.67 nM.
To CCCAACGAGUGGCGAGCGAGAUUACGCUUGAGCGCCCCACUGAGGAUGCCCACGGGCGAUUGGGGCACGG [C9G C12G] belongs 5.75 nM.
Consider CCCAACGAGUGUCGAGCGAGAUUACGCUUGAGCGCCCCACUGAGGAUGCCCACGGGCGAUUGGGGCACGG [C9G C12U], for which the Kd was determined as 5.9 nM.
CCCAACGAGUGCCGAGCGAGAUUACGCUUGAGCGCUCCACUGAGGAUGCCCACGGGCGAUUGGGGCACGG [C9G C36U]: the Kd came to 8.98 nM.
To CCCAACGAGUACCGAGCGAGAUUACGCUUGAGCGCCCCACUGAGGAUGCCCACGGGCGAUUGGGGCACGG [C9G G11A] belongs 6.35 nM; to CCCAACGAGUUCCGAGCGAGAUUACGCUUGAGCGCCCCACUGAGGAUGCCCACGGGCGAUUGGGGCACGG [C9G G11U], 6 nM; to CCCAACGAGCGCCGAGCGAGAUUACGCUUGAGCGCCCCACUGAGGAUGCCCACGGGCGAUUGGGGCACGG [C9G U10C], 5.98 nM.
Regarding CCCAACGAGAGCCGAGCGAGAUUACGCUUGAGCGCCCCACUGAGGAUGCCCACGGGCGAUUGGGGCACGG [C9G U10A], the Kd worked out at 6.51 nM.
Then CCCAACGAGGGCCGAGCGAGAUUACGCUUGAGCGCCCCACUGAGGAUGCCCACGGGCGAUUGGGGCACGG [C9G U10G], with 5.46 nM; and CCCAACGAGUGCCGAGCGAGAUUACGCUUGAGCGCCCCACUGAGGAUGCCCACGGGCGAUUGGGGCGCGG [C9G A67G], with 6.17 nM; and CCCAACGAGUGCCGAGCGAGAUUACGCUUGAGCGCCCCACUGAGGAUGCCCACGGGCGAUUGGGGCUCGG [C9G A67U], with 8.77 nM.
Turning to CCCAACGAGUGCCGAGCGAGAUUACGCUUGAGCGCCCCACUGAUGAUGCCCACGGGCGAUUGGGGCACGG [C9G G44U], the Kd came to 9.09 nM.
With CCCAACGAGUGCCGAGCGAGAUUACGCUUGAGCGCCCCACUGAAGAUGCCCACGGGCGAUUGGGGCACGG [C9G G44A], the Kd is 17.8 nM.
On to CCCAACGAGUGCCAAGCGAGAUUACGCUUGAGCGCCCCACUGAGGAUGCCCACGGGCGAUUGGGGCACGG [C9G G14A], for which the Kd was 6.55 nM.
As for CCCAACGAGUGCCUAGCGAGAUUACGCUUGAGCGCCCCACUGAGGAUGCCCACGGGCGAUUGGGGCACGG [C9G G14U], the Kd is 6.47 nM.
To CCCAACGAGUGCCGAGCGAGAUUACGCUUGAGCGCCCCACUGAGGAUGCCCACGGGCGAUUGGGGUACGG [C9G C66U] belongs 5.54 nM; to CCCAACGAGUGCCGAGCGAGAUUACGCUUGAGCGCCCCACUGAGGAUGCCCACGGGCGGUUGGGGCACGG [C9G A59G], 64.3 nM.
In the case of CCCAACGAGUGCCGAGCGAGAUUACGCUUGAGCGCCCCACUGAGGAUGCCCACGGGCGUUUGGGGCACGG [C9G A59U], the dissociation constant Kd was determined as 30.4 nM.
To CCCAACGAGUGCCGAGCGAGAUUACGCUUGAGCGCCCCACUGAGGAUGCCCACGGGCGAUUGGAGCACGG [C9G G64A] belongs 8.13 nM; to CCCAACGAGUGCCGAGCGAGAUUACGCUUGAGCGCCCCACUGAGGAUGCCCACGGGCGAUUGGCGCACGG [C9G G64C], 5.75 nM.
Then CCCAACGAGUGCCGAGCGAGAUUACGCUUGAGCGCCCCACUGAGGAUGCCCACGGGCGAUUGGUGCACGG [C9G G64U], with 8.07 nM; and CCCAACGAGUGCCGAGCGAGAUUACGCUUGAGCGCCCCACUGAGGAUGCCCACGGGUGAUUGGGGCACGG [C9G C57U], with 7.56 nM.
Then CCCAACGAGUGCCGAGCGAGAUUACGUUUGAGCGCCCCACUGAGGAUGCCCACGGGCGAUUGGGGCACGG [C9G C27U], with 4.83 nM; and CCCAACGAGUGCCGAGCGAGAUUACGCUUGAGCGCCCCACUGAGGAUGCCCACGGGCGAUUGGGUCACGG [C9G G65U], with 7.11 nM; and CCCAACGAGUGCCGAGCGAGAUUACGCUUGAGCGCCCCACUGAGGAUGCCCACGGGCGAUUGGGCCACGG [C9G G65C], with 16.4 nM.
For CCCAACGAGUGCCGAGCGAGAUUACGCUUGAGCGCCCCACUGAGGAUGCCCACGGGCGAUUGGGACACGG [C9G G65A], the Kd amounted to 4.83 nM.

These data come from the RNAGym collection of RNA variant scans (doi:10.1038/nmeth.2970).
